The subject of series [1] is U87 cells. In words: LDH leakage. The class given is cell-based, human. The conditions noted are these: reduced serum media, 6 hr, complexes and free peptide at a higher concentration. A digest of the protocol: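 U87 cells grown 24 hr in serum-containing medium, then switched to serum-free conditions: medium removed and complexes or free peptide added, diluted 1:10 in medium. Controls were untreated cells, 0.1% Triton X-100 and cell-free wells. After 6 hr at 37°C, 5% CO2, LDH activity (CytoTox-ONE) was measured per kit protocol and normalized to controls.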
(LDH leaks from cells whose membrane has failed.)

The target of series [2] is proteinase (Parengyodontium album, UniProt P06873). In words: Coincubation of CPP with proteinase, peptide fragments by UPLC. The class given is in vitro ADME. Conditions: coincubation of CPP with the enzyme, 2 hr at 37°C, data not shown.
Series [3] addresses Proteinase K (Parengyodontium album, UniProt P06873). The series is described as follows: Proteinase K degradation of CPP/siRNA complexes, PicoGreen read-out. The format is in vitro ADME. Conditions: PF6 at MR10, same charge ratio as other CPPs.
Series [4] concerns U87 cells. The series is described as follows: Neutral red lyso-toxicity assay, serum-free conditions. Conditions: reduced serum media, 6 hr, CPP and CPP/siRNA complexes at higher concentrations. The format is cell-based, human. A digest of the protocol: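 U87 cells grown 24 hr in serum-containing medium, then medium replaced by complexes or peptide diluted 1:10 in reduced-serum medium. Controls were untreated cells, 10 μM chloroquine and cell-free wells. Neutral red dye added and incubated 6 hr at 37°C, 5% CO2. Cells then washed with PBS, detection solution added for 10 min, absorbance read at 540 nm and normalized to controls.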

Series [5] has as its system luc2 gene in U87 MG-luc2 cells. In words: luc2 gene downregulation after CPP-mediated siRNA delivery. The class given is cell-based, human. Conditions: MR30, 25 nM siRNA, 10% FBS media, 24 hr post treatment.

Sequence of Proteinase K (P06873 106-384): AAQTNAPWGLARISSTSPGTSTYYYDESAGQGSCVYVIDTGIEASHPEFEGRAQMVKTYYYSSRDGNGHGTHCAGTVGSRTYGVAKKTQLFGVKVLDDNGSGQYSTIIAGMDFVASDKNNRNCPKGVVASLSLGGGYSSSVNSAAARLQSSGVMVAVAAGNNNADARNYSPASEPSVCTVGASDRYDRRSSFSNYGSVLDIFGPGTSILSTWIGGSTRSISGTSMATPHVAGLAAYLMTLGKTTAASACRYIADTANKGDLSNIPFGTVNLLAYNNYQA
Sequence of proteinase (P06873 106-384): as above

In the case of Stearyl-AGYLLGKINLKALAALAKKIL-NH2 [PF6], the LDH leakage entry in series [1] was “led to LDH leakage”. Besides, the “degradation of CPP by the proteinase” value in series [2] is given as “lack of a considerable increase of detectable peptide fragments”. Besides, the “stability to proteinase, times higher than with other tested CPPs” value in series [3] is listed as 10–20 times. For the same substance, the “Neutral red assay (lyso-toxicity)” value in series [4] was “showed toxic and/or buffering effects”. Further, in series [5], the “downregulation of luc2 gene at MR30” value is recorded as 80%.

The record behind these values is paper PMC5363680 (Molecular Therapy. Nucleic Acids, 2017).
